Measurements published in ChEMBL document CHEMBL1144240, “Binding is not enough: flexibility is needed for photocrosslinking of Lck kinase by benzophenone photoligands” (Bioorg Med Chem, 2008).
The source made the active and inactive calls. The rule behind the calls is not given here.

Tests used:
[1] = molecular target: T1, Tyrosine-protein kinase Lck (Homo sapiens, UniProt P06239); experiment: Inhibition of Lck by luciferase based assay
Summary of the method: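 Lck (prediluted to 46 ng/µl) was mixed with Src substrate peptide (0.25 mM stock) in 50 mM HEPES pH 7.3, 2.5 mM DTT, 0.01% Triton X-100 and 10 mM MgCl2, plus ligand at various concentrations. Reaction was started with 100 µM ATP stock and run 1 h at room temperature. Residual ATP was read by Kinase-Glo Plus luminescence after 10 min. IC50 with 95% CI from sigmoidal fit, n = 2 or 3.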

[2] = Chemical stability after 30 mins of UV irradiation by RP-HPLC; type: physicochemical; settings: read-out: Stability
Summary of the method: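 Free ligands in buffer solution were irradiated under a UV-A lamp (λmax 350 nm). Aliquots were taken at 0, 10 and 30 min, and intact ligand was quantified by HPLC with UV detection at 280 nm.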

[3] = molecular target: T1, Tyrosine-protein kinase Lck; experiment: Binding affinity to Lck assessed as photolabeling efficiency in presence of ATP-competitive Lck inhibitor by Western blot
Target sequence in this assay (P06239 2-509 limits assumed): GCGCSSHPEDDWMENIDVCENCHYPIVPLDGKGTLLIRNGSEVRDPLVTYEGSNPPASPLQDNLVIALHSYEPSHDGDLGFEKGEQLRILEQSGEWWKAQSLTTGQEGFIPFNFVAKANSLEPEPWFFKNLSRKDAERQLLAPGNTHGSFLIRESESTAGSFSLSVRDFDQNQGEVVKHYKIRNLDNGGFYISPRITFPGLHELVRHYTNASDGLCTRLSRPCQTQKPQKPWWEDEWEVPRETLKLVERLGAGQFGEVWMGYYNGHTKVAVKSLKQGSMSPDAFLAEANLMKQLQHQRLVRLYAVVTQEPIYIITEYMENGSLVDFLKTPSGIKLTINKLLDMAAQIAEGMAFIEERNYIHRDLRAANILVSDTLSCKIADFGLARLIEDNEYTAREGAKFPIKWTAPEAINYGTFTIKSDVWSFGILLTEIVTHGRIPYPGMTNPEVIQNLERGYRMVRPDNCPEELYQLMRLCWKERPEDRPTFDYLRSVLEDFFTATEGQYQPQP

[4] = molecular target: T1, Tyrosine-protein kinase Lck; experiment: Binding affinity to Lck assessed as photolabeling efficiency by Western blot analysis
Summary of the method: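 Lck was photocrosslinked with each ligand at 0, 3, 9, 18, 36, 90 and 180 µM. Labeled-band intensities were plotted against probe concentration. EC50 (ligand concentration giving 50% of maximal labeling) and its 95% CI were obtained by sigmoidal dose-response fitting of triplicate trials (n = 3).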
Target sequence in this assay (P06239 whole entry): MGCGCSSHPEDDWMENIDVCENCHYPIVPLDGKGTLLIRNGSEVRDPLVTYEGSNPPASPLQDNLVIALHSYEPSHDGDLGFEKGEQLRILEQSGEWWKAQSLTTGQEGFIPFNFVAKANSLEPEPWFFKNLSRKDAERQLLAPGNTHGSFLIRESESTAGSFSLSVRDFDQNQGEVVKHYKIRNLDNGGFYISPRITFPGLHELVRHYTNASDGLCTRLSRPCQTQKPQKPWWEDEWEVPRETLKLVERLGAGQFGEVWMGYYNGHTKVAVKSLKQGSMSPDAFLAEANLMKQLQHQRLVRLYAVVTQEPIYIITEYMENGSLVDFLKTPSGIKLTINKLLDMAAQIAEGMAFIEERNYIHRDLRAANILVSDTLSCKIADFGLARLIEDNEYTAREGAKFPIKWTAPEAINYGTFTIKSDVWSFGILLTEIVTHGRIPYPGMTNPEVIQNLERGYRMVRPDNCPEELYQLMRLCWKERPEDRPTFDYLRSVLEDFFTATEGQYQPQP

SMILES | Activity [1] | remaining at 0.5 h [2] | Activity [3] | EC50 [4] | IC50 [1]
Nc1ncnc2c1ncn2CC(=O)N(CCNC(=O)[C@@H](CCC(=O)O)NC(=O)[C@H](Cc1ccc(C(=O)c2ccccc2)cc1)NC(=O)CCCNC(=O)CCCC[C@@H]1SC[C@@H]2NC(=O)N[C@@H]21)CC(=O)NCC(=O)O | inactive | 70% | inactive | 18.4 µM | 
Nc1ncnc2c1ncn2CC(=O)N(CCNC(=O)CCCNC(=O)[C@H](Cc1ccc(C(=O)c2ccccc2)cc1)NC(=O)CCCNC(=O)CCCC[C@@H]1SC[C@@H]2NC(=O)N[C@@H]21)CC(=O)NCC(=O)O | inactive | 70% | inactive | 4.4 µM | 
Nc1ncnc2c1ncn2CC(=O)N(CCNC(=O)CNC(=O)[C@H](Cc1ccc(C(=O)c2ccccc2)cc1)NC(=O)CCCNC(=O)CCCC[C@@H]1SC[C@@H]2NC(=O)N[C@@H]21)CC(=O)NCC(=O)O | inactive | 70% | inactive | 14.4 µM | 
Nc1ncnc2c1ncn2CC(=O)N(CCNC(=O)[C@@H](CO)NC(=O)[C@H](Cc1ccc(C(=O)c2ccccc2)cc1)NC(=O)CCCNC(=O)CCCC[C@@H]1SC[C@@H]2NC(=O)N[C@@H]21)CC(=O)NCC(=O)O |  | 70% | inactive | 23.3 µM | 50 µM
Nc1ncnc2c1ncn2CC(=O)N(CCNC(=O)[C@H]1CCCN1C(=O)[C@H](Cc1ccc(C(=O)c2ccccc2)cc1)NC(=O)CCCNC(=O)CCCC[C@@H]1SC[C@@H]2NC(=O)N[C@@H]21)CC(=O)NCC(=O)O |  | 70% |  | > 150 µM | 50 µM
Nc1ncnc2c1ncn2CC(=O)N(CCNC(=O)[C@H]1CCCCN1C(=O)[C@H](Cc1ccc(C(=O)c2ccccc2)cc1)NC(=O)CCCNC(=O)CCCC[C@@H]1SC[C@@H]2NC(=O)N[C@@H]21)CC(=O)NCC(=O)O | inactive | 70% |  | > 150 µM | 
